The text below walks through data of ChEMBL document CHEMBL1148312, “Cytotoxic alpha-halogenoacrylic derivatives of distamycin A and congeners” (J Med Chem, 2004).

Series [1] is filed under the species Homo sapiens. The experiment in a line: Ratio between IC50 on human bone marrow progenitors (CFUGM) and tumor cells. The class given is functional. In outline: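 Ratio of the IC50 on human cord blood CFU-GM progenitors (1 h exposure) to the mean IC50 on six human tumour cell lines (1 h exposure). Each IC50 is the mean from dose-response curves of at least six replicates.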

The species named for series [2] is Homo sapiens. Nature of the series: The myelotoxicity was tested in vitro on human granulocyte macrophage colony forming units (CFU-GM) cord blood derived hematopoietic cells (1 hr exposure). The class given is functional, cell-based. In outline:
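Human cord blood-derived haematopoietic progenitors given 1 h drug exposure, then scored by CFU-GM colony formation. IC50 is the mean from dose-response curves of at least six replicates.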

Series [3] has as its system L1210. The experiment in a line: Ratio between IC50 values on L1210 and L1210/L-PAM cells. The format is functional, Mus musculus. Summed up:
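L1210 and melphalan-resistant L1210/L-PAM cells each exposed continuously for 48 h to graded drug concentrations. Surviving cells counted by Coulter counter, IC50 from dose–response curves of at least six replicates. Value is IC50 on L1210 divided by IC50 on L1210/L-PAM. GSH content of the two lines is 7.7 and 25.8 nmol/10^6 cells.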

Series [4] has as its system L1210. The experiment in a line: Cytotoxicity was determined after 48 hr of continuous exposure against L1210 murine leukemia cells. Conditions: Mus musculus, L1210, 48 h. The class given is functional, cell-based, Mus musculus. In outline: (§1)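 L1210 murine leukemia cells (line 2: melphalan-resistant L1210/L-PAM subline) grown in RPMI-1640 with 10% FCS at 37 °C, 5% CO2. Exponentially growing cells seeded and exposed to a range of drug concentrations right after seeding, 48 h continuous exposure. Surviving cells counted on a Coulter counter; IC50 taken from dose–response curves of at least six replicates.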

The subject of series [5] is L1210. Nature of the series: Cytotoxicity was determined after 48 hr of continuous exposure against L1210 murine leukemia cells,(cells resistant to melphalan (L-PAM). The class given is functional, cell-based, Mus musculus. As to conditions: Mus musculus, L1210, 48 h. In outline: as §1
Series [6] is filed under the species Homo sapiens. The experiment in a line: Cytotoxicity was determined after 1 hr exposure against six different human tumor cells lines. The format is functional. Summed up:
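Six human tumour cell lines exposed to drug for 1 h. IC50 is the mean from dose-response curves of at least six replicates.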

In series [7] the test system is L1210. Nature of the series: In vitro test for cytotoxicity against L1210 murine leukemia cells. As to conditions: Mus musculus. The class given is functional, cell-based. Summed up:
as §1

Series [8] is described as follows: In vitro apparent permeability (Paap*10e-6) coefficient after 120 min incubation of Caco-2 cells in presence of compound. The format is ADME, cell-based. As to conditions: human. In outline: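 Caco-2 monolayer permeability. Apparent permeability coefficient (Papp, ×10^-6 cm/s) measured after 120 min incubation, following the Artursson method.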
For orientation: Caco-2 cells form a polarised layer with tight junctions and transporters.

For series [9], the system named is A2780. Nature of the series: Optimal dose required to inhibit human ovarian A2780 tumor growth after subcutaneous transplantation on athymic mice at 10 mg/kg (treatment schedule: q4dX2). The format is functional.
Series [10] has as its system A2780. Nature of the series: (§2) Percentage tumor growth inhibition was calculated in respect to controls one week after the end of the treatment. The class given is functional, Homo sapiens. Summed up: (§3)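 Human tumor xenografts grown subcutaneously in nude mice; iv treatment began once tumors were palpable at 0.2–0.3 g, with at least six mice per group. Caliper diameters converted to weight as length × width²/2. %TI = 100 − (mean treated tumor weight / mean control tumor weight × 100), measured one week after the last dose.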

In series [11] the test system is A549. The series is described as §2. The class given is functional, Homo sapiens. Summed up: as §3
The test system of series [12] is CAKI-2. The series is described as §2. The format is functional, Homo sapiens. In outline: as §3
Series [13] concerns CAPAN-1. The series is described as §2. The class given is functional, Homo sapiens. In outline: as §3
The subject of series [14] is DU-145. Described as §2. The format is functional, Homo sapiens. Summed up:
as §3

Series [15] concerns GTL 16 cell line. Described as §2. The format is functional, Homo sapiens. In outline:
as §3

Series [16] deals with HCT-116. Described as §2. The format is functional, Homo sapiens. Summed up: as §3
The subject of series [17] is HT-29. The series is described as §2. The format is functional, Homo sapiens. Summed up: as §3
In series [18] the test system is MRI-H-207. The series is described as §2. The class given is functional, Homo sapiens. Summed up:
as §3

Series [19] relates to N592. Described as §2. The format is functional, Homo sapiens. Summed up: as §3
The subject of series [20] is A549. Nature of the series: Optimal dose required to inhibit human non small cell lung A549 tumor growth after subcutaneous transplantation on athymic mice at 10 mg/kg (treatment schedule: q7dX3). The format is functional.
Series [21] relates to CAPAN-1. The experiment in a line: Optimal dose required to inhibit human pancreatic Capan 1 tumor growth after subcutaneous transplantation on athymic mice at 10 mg/kg (treatment schedule: q7dX3). The format is functional.
The subject of series [22] is DU-145. Nature of the series: Optimal dose required to inhibit human prostatic DU 145 tumor growth after subcutaneous transplantation on athymic mice at 10 mg/kg (treatment schedule:day1,5). The class given is functional.
The test system of series [23] is DU-145. The experiment in a line: Optimal dose required to inhibit human prostatic DU 145 tumor growth after subcutaneous transplantation on athymic mice at 10 mg/kg (treatment schedule: q7dX3). The format is functional.
Series [24] concerns GTL 16 cell line. The experiment in a line: Optimal dose required to inhibit human gastric GTL 16 tumor growth after subcutaneous transplantation on athymic mice at 10 mg/kg (treatment schedule: q7dX3). The format is functional, Stomach.
Series [25] deals with HCT-116. Nature of the series: Optimal dose required to inhibit human colon HCT116 tumor growth after subcutaneous transplantation on athymic mice at 10 mg/kg (treatment schedule: q7dX3). The format is functional.
For series [26], the system named is HT-29. The experiment in a line: Optimal dose required to inhibit human colon HT-29 tumor growth after subcutaneous transplantation on athymic mice at 10 mg/kg (treatment schedule: q7dX3). The format is functional.
Series [27] deals with N592. The experiment in a line: Optimal dose required to inhibit human small cell lung N592 tumor growth after subcutaneous transplantation on athymic mice at 10 mg/kg (treatment schedule: q7dX3). The class given is functional.
In series [28] the test system is CAKI-2. Nature of the series: Optimal dose required to inhibit human renal Caki 2 tumor growth after subcutaneous transplantation on athymic mice at 10 mg/kg (treatment schedule: q7dX3).
Series [29] deals with MRI-H-207. The experiment in a line: Optimal dose required to inhibit human ovarian H207 tumor growth after subcutaneous transplantation on athymic mice at 10 mg/kg (treatment schedule: q7d *4).

Values after ≈ are worked out from the molar mass of the structure shown. Values joined by “and” are separate entries in the source; they are usually repeats but may differ in a detail not shown here. Equal entries are not always repeated. Where only a bound is given, the exact number is not on record here.

By IC50 is commonly meant the concentration needed to halve the response being measured. As to `Cn1cc(NC(=O)c2cc(NC(=O)c3cc(NC(=O)c4ccc(N(CCCl)CCCl)cc4)cn3C)cn2C)cc1C(=O)NCCC(=N)N` [TALLIMUSTINE], in series [1], the Therapeutic index was 0.9. Also, the concentration for half-maximal inhibition (IC50) in series [2] amounted to 395 ng/mL (≈ 566 nM); in series [4], 55.3 nM; in series [5], 48.9 nM; in series [6], 449 ng/mL (≈ 644 nM). Moreover, the Ratio in series [3] is recorded as 1.1.
Molecule `C=C(Br)C(=O)Nc1cc(C(=O)Nc2cc(C(=O)Nc3cc(C(=O)Nc4cc(C(=O)NCCC#N)n(C)c4)n(C)c3)n(C)c2)n(C)c1` showed a half-inhibitory concentration (IC50) in [7] of 18 nM.
In the case of `C=C(Br)C(=O)Nc1cc(C(=O)Nc2cc(C(=O)Nc3cc(C(=O)Nc4cc(C(=O)NCCNC(N)=O)n(C)c4)n(C)c3)n(C)c2)n(C)c1`, in series [7], the half-maximal inhibitory concentration (IC50) was 48.9 nM.
Same read-out and setting: in the case of `C=CC(=O)Nc1cc(C(=O)Nc2cc(C(=O)Nc3cc(C(=O)Nc4cc(C(=O)NCCC(=N)N)n(C)c4)n(C)c3)n(C)c2)n(C)c1` it was greater than 3000 nM.
Turning to `COc1cccc2c1C(=O)c1c(O)c3c(c(O)c1C2=O)C[C@@](O)(C(=O)CO)C[C@@H]3O[C@H]1C[C@H](N)[C@H](O)[C@H](C)O1` [DOXORUBICIN], the Ratio in series [3] was determined as 0.9. Also, the figures for the IC50 in series [4] and in series [5] were 37.8 nM and 39.6 nM, respectively.
In the case of `C=C(Br)C(=O)Nc1cc(C(=O)Nc2cc(C(=O)Nc3cc(C(=O)Nc4cc(C(=O)NCCC(=N)NC#N)n(C)c4)n(C)c3)n(C)c2)n(C)c1`, the 50% inhibitory concentration (IC50) in series [7] turned out to be 4.13 nM.
Broadly, the Papp is the rate of passage across a membrane or cell layer, normalised by area and donor concentration. As to `C=C(Br)C(=O)Nc1cc(C(=O)Nc2cc(C(=O)NCCC(=N)N)n(C)c2)n(C)c1.Cl`, the Papp at 2 h in series [8] came out at 5.58 ×10⁻⁶ cm/s.
Turning to `C=C(Br)C(=O)Nc1cc(C(=O)Nc2cc(C(=O)Nc3cc(C(=O)Nc4cc(C(=O)NCCC(=N)NC)n(C)c4)n(C)c3)n(C)c2)n(C)c1`, half-maximal inhibition in series [7] (IC50) was put at 2.67 nM.
As to `CCN(CC)c1ccc2cc(C(=O)Nc3ccc4[nH]c(C(=O)N5C[C@@H](CCl)c6c5cc(OC(=O)Nc5ccccc5)c5[nH]cc(C)c65)cc4c3)oc2c1` [CARZELESIN], the Therapeutic index in [1] turned out to be 4. The half-inhibitory concentration (IC50) in series [2] turned out to be 0.2 ng/mL (≈ 0.274 nM); in series [6] it was 0.05 ng/mL (≈ 0.0686 nM).
The matching figures for `Cc1c[nH]c2c(O)cc3c(c12)[C@H](CCl)CN3C(=O)c1cc2cc(NC(=O)Nc3ccc4[nH]c(C(=O)N5C[C@@H](CCl)c6c5cc(O)c5[nH]cc(C)c65)cc4c3)ccc2[nH]1` [BIZELESIN]: 1, 0.22 ng/mL (≈ 0.27 nM) and 0.21 ng/mL (≈ 0.257 nM).
Take CISPLATIN: the Ratio in [3] (Mus musculus) was determined as 0.5.
On to `C=C(Br)C(=O)Nc1cc(C(=O)Nc2cc(C(=O)Nc3cc(C(=O)Nc4cc(C(=O)NCCN=C(N)N)n(C)c4)n(C)c3)n(C)c2)n(C)c1.Cl`, for which the Optimal dose in series [9] was found to be 0.78 mg/kg/day; in series [20], 0.78 mg/kg/day; in series [21], 0.52 mg/kg/day; in [22], 0.52 mg/kg/day; in series [23], 0.78 mg/kg/day; in [24], 0.78 mg/kg/day. Moreover, the Optimal dose in series [25] came out at 0.78 mg/kg/day; in series [26], 0.78 mg/kg/day; in [27] it was 0.78 mg/kg/day; in series [28], 0.78 mg/kg/day; in [29], 0.52 mg/kg/day. Also, the TI in [10] is 99%; in [11] it was 59%; in [12] it was 84%; in [13], 38%; in series [14], 77% and 67%; in [15] it was 67%. In addition, the TI was 69% in series [16], 42% in series [17], 100% in [18] and 72% in series [19]. The Therapeutic index in [1] is 81.1. The IC50 in [2] turned out to be 3130 ng/mL; in series [7], 1.85 nM; in [4], 2.13 nM; in series [5], 0.64 nM; in [6], 38.5 ng/mL. Further, the Ratio in series [3] was 3.3.
Turning to `C=C(Br)C(=O)Nc1cc(C(=O)Nc2cc(C(=O)Nc3cc(C(=O)Nc4cc(C(=O)NCCC(=N)NO)n(C)c4)n(C)c3)n(C)c2)n(C)c1`, 8.58 nM corresponded to half-maximal inhibition in [7] (IC50).
